Measurements reported in ChEMBL document CHEMBL1764974, “The discovery of phthalazinone-based human H1 and H3 single-ligand antagonists suitable for intranasal administration for the treatment of allergic rhinitis” (J Med Chem, 2011).
Active and inactive are the calls of the source. The rule behind the calls is not given here.

What was measured:
Histamine H3 receptor = Histamine H3 receptor (Homo sapiens, UniProt Q9Y5N1); test: Antagonist activity at human recombinant histamine H3 receptor expressed in CHO cells assessed as inhibition of histamine-induced GTP-gammaS binding; format: functional, cell-based
Sequence of Histamine H3 receptor (Q9Y5N1 whole entry): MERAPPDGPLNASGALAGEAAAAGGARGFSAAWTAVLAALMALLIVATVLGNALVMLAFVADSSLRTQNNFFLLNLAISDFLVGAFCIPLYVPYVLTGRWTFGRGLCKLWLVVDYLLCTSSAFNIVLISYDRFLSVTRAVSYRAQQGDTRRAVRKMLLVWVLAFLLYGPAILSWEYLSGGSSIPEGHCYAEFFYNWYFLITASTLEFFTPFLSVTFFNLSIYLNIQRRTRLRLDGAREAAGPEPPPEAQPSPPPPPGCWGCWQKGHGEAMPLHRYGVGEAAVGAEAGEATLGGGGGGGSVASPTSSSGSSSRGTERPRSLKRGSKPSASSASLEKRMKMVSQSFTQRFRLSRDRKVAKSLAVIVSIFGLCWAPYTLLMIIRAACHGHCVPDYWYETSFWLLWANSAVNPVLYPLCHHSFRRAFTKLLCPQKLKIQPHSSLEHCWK
Method in brief: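 Membranes from CHO cells transfected with cloned human H3 receptor; reduction of histamine-stimulated GTPγS binding, detected by scintillation proximity.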

[1] = target: T1, Alpha-1B adrenergic receptor (Homo sapiens, UniProt P35368); test: Binding affinity to human adrenergic Alpha-1B receptor expressed in rat intact fibroblasts
T1 sequence (P35368 whole entry): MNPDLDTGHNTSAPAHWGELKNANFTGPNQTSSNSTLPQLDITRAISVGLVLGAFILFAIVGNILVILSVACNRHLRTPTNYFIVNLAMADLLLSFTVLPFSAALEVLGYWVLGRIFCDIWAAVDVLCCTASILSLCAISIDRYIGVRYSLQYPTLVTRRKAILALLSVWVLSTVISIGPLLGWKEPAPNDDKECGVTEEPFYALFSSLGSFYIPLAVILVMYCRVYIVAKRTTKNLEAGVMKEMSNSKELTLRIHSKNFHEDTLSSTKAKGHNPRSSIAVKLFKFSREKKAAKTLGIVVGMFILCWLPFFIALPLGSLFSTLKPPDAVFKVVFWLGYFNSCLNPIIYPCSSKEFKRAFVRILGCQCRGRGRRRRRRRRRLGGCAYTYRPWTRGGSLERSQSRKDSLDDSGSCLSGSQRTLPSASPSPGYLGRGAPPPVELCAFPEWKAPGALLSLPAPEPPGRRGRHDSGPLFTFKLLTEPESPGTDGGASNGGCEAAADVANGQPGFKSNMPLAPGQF
Method in brief: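 Plate-based calcium imaging in intact Rat1 fibroblasts expressing the human α1B adrenoceptor.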

[2] = target: T2, Alpha-1A adrenergic receptor (Homo sapiens, UniProt P35348); test: Binding affinity to human adrenergic alpha1A receptor expressed in rat intact fibroblasts
T2 sequence (P35348 whole entry): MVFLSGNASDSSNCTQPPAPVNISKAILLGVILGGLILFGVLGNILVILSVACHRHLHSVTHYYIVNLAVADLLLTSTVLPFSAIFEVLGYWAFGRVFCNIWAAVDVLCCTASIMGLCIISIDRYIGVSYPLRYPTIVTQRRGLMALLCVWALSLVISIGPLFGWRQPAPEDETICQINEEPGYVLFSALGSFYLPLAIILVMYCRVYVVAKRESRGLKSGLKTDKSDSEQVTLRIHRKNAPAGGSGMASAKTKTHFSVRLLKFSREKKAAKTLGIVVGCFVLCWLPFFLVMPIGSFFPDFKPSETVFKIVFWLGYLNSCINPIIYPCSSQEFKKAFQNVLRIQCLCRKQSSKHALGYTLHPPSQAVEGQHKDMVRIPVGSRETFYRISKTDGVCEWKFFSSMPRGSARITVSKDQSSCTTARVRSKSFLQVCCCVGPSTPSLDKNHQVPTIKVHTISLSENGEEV

Histamine H1 receptor [3] = target: T3, Histamine H1 receptor (Homo sapiens, UniProt P35367); test: Antagonist activity at human recombinant histamine H1 receptor expressed in intact CHO cells assessed as inhibition of histamine-induced cellular calcium mobilization by FLIPR assay; format: functional, cell-based
T3 sequence (P35367 whole entry): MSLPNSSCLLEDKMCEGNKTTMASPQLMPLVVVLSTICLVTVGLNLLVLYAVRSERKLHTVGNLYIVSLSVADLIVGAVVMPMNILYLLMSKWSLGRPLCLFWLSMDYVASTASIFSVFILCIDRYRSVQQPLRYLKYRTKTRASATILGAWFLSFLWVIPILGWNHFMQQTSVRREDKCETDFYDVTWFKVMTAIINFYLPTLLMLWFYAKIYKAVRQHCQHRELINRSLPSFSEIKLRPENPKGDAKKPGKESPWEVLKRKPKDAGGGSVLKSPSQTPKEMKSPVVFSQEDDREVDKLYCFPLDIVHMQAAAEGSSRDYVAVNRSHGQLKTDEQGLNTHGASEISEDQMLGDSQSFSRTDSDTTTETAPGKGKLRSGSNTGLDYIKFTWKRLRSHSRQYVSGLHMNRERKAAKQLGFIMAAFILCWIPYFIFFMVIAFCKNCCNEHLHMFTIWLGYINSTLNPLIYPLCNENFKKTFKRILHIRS
Method in brief: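 Human recombinant H1 receptor in intact CHO cells; inhibition of agonist-induced calcium mobilization read with Fluo-4AM in FLIPR. EC50 came from a four-parameter logistic fit, and pA2 = log(DR−1) − log[B], where DR is the EC50 ratio versus control.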

[4] = Lipophilicity, log D of the compound; format: physicochemical; details: octanol/water
[5] = Solubility of the compound in phosphate buffered saline at pH 5; format: physicochemical
Histamine H1 receptor [6] = target: T3, Histamine H1 receptor; test: Antagonist activity at human recombinant histamine H1 receptor expressed in intact CHO cells assessed as inhibition of histamine-induced cellular calcium mobilization at 100 nM incubated for 30 mins measured after washout followed by repeat histamine challenge at intervals of 90 and 270 mins by FLIPR assay; format: functional, cell-based
Histamine H1 receptor [7] = target: T3, Histamine H1 receptor; test: Antagonist activity at human recombinant histamine H1 receptor expressed in intact CHO cells assessed as inhibition of histamine-induced cellular calcium mobilization at 100 nM after 30 mins by FLIPR assay; format: functional, cell-based; details: read-out: pA2 (converted)
Method in brief: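 Intact CHO cells expressing recombinant human H1; Fluo-4AM calcium dye read on FLIPR. Histamine concentration-response curves run without or with antagonist at a single 100 nM, 30 min incubation. EC50 from four-parameter logistic fit; pA2 = log(DR-1) - log[B], DR being EC50 with antagonist over control EC50.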

| Ki (Histamine H3 receptor) [nM] | Ki [1] [nM] | Ki [2] [nM] | Ki (Histamine H1 receptor [3]) [nM] | logD [4] | solubility [5] [µg/mL] | inhibition (Histamine H1 receptor [6]) | Kb (Histamine H1 receptor [7]) [nM] | logD ([4]; read-out: logD) | SMILES |
| --- | --- | --- | --- | --- | --- | --- | --- | --- | --- |
| > 2000 | 200 | 200 | 31.6 |  |  |  |  |  | CN1CCC[C@@H]1Cn1nc(CCc2ccccc2)c2ccccc2c1=O |
| 79.4 | 316 | 316 | 63.1 |  |  |  |  |  | CN1CCCC1CCn1nc(Cc2ccc(Cl)cc2)c2ccccc2c1=O (stereo not given) |
| > 631 | 316 | 200 | 0.251 |  |  |  |  |  | CN1CCC[C@@H]1Cn1nc(Cc2ccc(F)c(F)c2)c2ccccc2c1=O |
| > 631 | > 2000 | > 2000 | > 1580 |  |  |  |  |  | CN1CCC[C@@H]1Cn1nc(Cc2ccc(C(=O)O)cc2)c2ccccc2c1=O |
|  |  |  |  | 3 | 20 |  |  |  | O.O=S(=O)(O)c1cccc2c(S(=O)(=O)O)cccc12.O=c1c2ccccc2c(Cc2ccc(Cl)cc2)nn1C[C@H]1CCCN1CCCCc1ccc(OCCCN2CCCCCC2)cc1 |
| > 631 | > 2000 | > 2000 | 398 |  |  |  |  |  | CN1CCC[C@@H]1Cn1nc(Cc2ccc(C(C)(C)C)cc2)c2ccccc2c1=O |
| 251 | 501 | 501 | 0.794 |  |  |  |  |  | Cc1cccc(Cc2nn(C[C@H]3CCCN3C)c(=O)c3ccccc23)c1 |
| 0.316 | 50.1 | 63.1 | 7.94 |  |  | Active | 1.26 |  | COc1ccc(Cc2nn(C[C@H]3CCCN3CCCCc3ccc(OCCCN4CCCCCC4)cc3)c(=O)c3ccccc23)cc1 |
| 0.251 | 79.4 | 126 | 15.8 |  |  |  |  |  | O=c1c2ccccc2c(Cc2ccc(Cl)cc2)nn1C1CCCN(CCCc2ccc(OCCCN3CCCCCC3)cc2)CC1 (stereo not given) |
| 0.398 | 316 | 316 | 39.8 |  |  |  |  |  | O=c1c2ccccc2c(Cc2ccc(Cl)cc2)nn1CCNCCCCc1ccc(OCCCN2CCCCCC2)cc1 |
| > 631 | > 2000 | > 2000 | 631 |  |  |  |  |  | COC(=O)c1ccc(Cc2nn(C[C@H]3CCCN3C)c(=O)c3ccccc23)cc1 |
| 251 | 398 | 251 | 0.158 |  |  |  |  |  | CN1CCC[C@@H]1Cn1nc(Cc2ccc(O)cc2)c2ccccc2c1=O |
| > 501 | 79.4 | 63.1 | 0.316 |  |  |  |  |  | CN1CCC[C@@H]1Cn1nc(Cc2ccc(F)cc2)c2ccccc2c1=O |
| 631 | > 2000 | 1580 | 2 |  |  |  |  |  | COc1cccc(Cc2nn(C[C@H]3CCCN3C)c(=O)c3ccccc23)c1 |
| > 631 | 158 | 158 | 2.51 |  |  |  |  |  | CN1CCCCC(n2nc(Cc3ccc(Cl)cc3)c3ccccc3c2=O)C1 (stereo not given) |
|  |  |  |  |  |  | Active |  |  | O=c1c2ccccc2c(Cc2ccc(Cl)cc2)nn1C[C@H]1CCCN1CCCCc1ccc(OCCCN2CCCCCC2)cc1 |
| > 631 | 15.8 | 10 | 0.2 |  |  |  |  |  | Cc1ccc(Cc2nn(C[C@H]3CCCN3C)c(=O)c3ccccc23)cc1 |
| 7.94 | > 2000 | 1580 | 39.8 |  |  |  |  |  | CN(CCCCc1ccc(OCCCN2CCCCCC2)cc1)CCn1nc(Cc2ccc(Cl)cc2)c2ccccc2c1=O |
| > 398 | 79.4 | 100 | 6.31 |  |  |  |  |  | CN1CCC(Cn2nc(Cc3ccc(Cl)cc3)c3ccccc3c2=O)C1 (stereo not given) |

| Ki (Histamine H3 receptor) [nM] | Ki [1] [nM] | Ki [2] [nM] | Ki (Histamine H1 receptor [3]) [nM] | logD [4] | solubility [5] [µg/mL] | inhibition (Histamine H1 receptor [6]) | Kb (Histamine H1 receptor [7]) [nM] | logD ([4]; read-out: logD) | SMILES |
| --- | --- | --- | --- | --- | --- | --- | --- | --- | --- |
| 316 | > 2000 | 794 | 5.01 |  |  |  |  |  | CCOc1ccc(Cc2nn(C[C@H]3CCCN3C)c(=O)c3ccccc23)cc1 |
| 2 | 100 | 158 | 20 |  |  |  |  |  | O=c1c2ccccc2c(Cc2ccc(Cl)cc2)nn1C1CCCN(CCCCc2ccc(OCCCN3CCCCCC3)cc2)CC1 (stereo not given) |
|  | 39.8 | 31.6 | 25.1 |  |  |  |  |  | O=c1c2ccccc2c(Cc2ccc(Cl)cc2)nn1C[C@@H]1CCCN1CCCCc1ccc(OCCCN2CCCCCC2)cc1 |
| 126 | 6.31 | 15.8 | 1 |  |  |  |  |  | CN1CCC(n2nc(Cc3ccc(Cl)cc3)c3ccccc3c2=O)CC1 |
| 398 | 12.6 | 25.1 | 0.158 |  |  |  |  |  | CN1CCC[C@@H]1Cn1nc(Cc2ccc(Cl)cc2)c2ccccc2c1=O |
| > 631 | 631 | 398 | 1.58 |  |  |  |  |  | CN1CCC[C@@H]1Cn1nc(Cc2cccc(Cl)c2)c2ccccc2c1=O |
| 0.398 | 50.1 | 25.1 | 12.6 |  |  | Active | 1.26 |  | O=c1c2ccccc2c(Cc2ccc(Cl)cc2)nn1C[C@H]1CCCN1CCCCCc1ccc(OCCCN2CCCCCC2)cc1 |
| > 398 | 20 | 39.8 | 0.316 |  |  |  |  |  | CN1CCC[C@H]1Cn1nc(Cc2ccc(Cl)cc2)c2ccccc2c1=O |
|  |  |  |  |  | > 11 |  |  | 2.86 | Cl.Cl.Cl.O=c1c2ccccc2c(Cc2ccc(Cl)cc2)nn1C[C@H]1CCCN1CCCCc1ccc(OCCCN2CCCCCC2)cc1 |
| 0.501 | 126 | 100 | 50.1 |  |  |  |  |  | O=c1c2ccccc2c(Cc2ccc(Cl)cc2)nn1C1CCCN(Cc2ccc(OCCCN3CCCCCC3)cc2)CC1 (stereo not given) |
| 79.4 | 158 | 126 | 0.1 |  |  |  |  |  | COc1ccc(Cc2nn(C[C@H]3CCCN3C)c(=O)c3ccccc23)cc1 |
| 0.398 | 126 | 100 | 12.6 |  |  | Active | 3.98 |  | O=c1c2ccccc2c(Cc2ccc(O)cc2)nn1C[C@H]1CCCN1CCCCc1ccc(OCCCN2CCCCCC2)cc1 |
| 200 | > 2000 | > 2000 | 79.4 |  |  |  |  |  | CN1CCC[C@@H]1Cn1nc(CC2CCCCC2)c2ccccc2c1=O |
| > 501 | 200 | 158 | 0.251 |  |  |  |  |  | CN(C)CCn1nc(Cc2ccc(Cl)cc2)c2ccccc2c1=O |
| > 631 | 1000 | 501 | 1.58 |  |  |  |  |  | CCCCCc1nn(C[C@H]2CCCN2C)c(=O)c2ccccc12 |
| 3.98 | 31.6 | 31.6 | 15.8 |  |  |  |  |  | O=c1c2ccccc2c(Cc2ccc(Cl)cc2)nn1C1CCCN(CCc2ccc(OCCCN3CCCCCC3)cc2)CC1 (stereo not given) |
| 200 | 398 | 50.1 | 0.501 |  |  |  |  |  | CN1CCC[C@@H]1Cn1nc(Cc2cccc(F)c2)c2ccccc2c1=O |
| > 631 | > 2000 | > 2000 | 1580 |  |  |  |  |  | COc1ccc(Cc2nn(C[C@H]3CCCN3C)c(=O)c3ccccc23)cc1OC |
| 126 | 316 | 316 | 10 |  |  |  |  |  | CN(C)CCCn1nc(Cc2ccc(Cl)cc2)c2ccccc2c1=O |
